In assay [1] the test system is Hepatocyte. Description: Hepatoprotective activity in ddY mouse hepatocytes assessed as inhibition of D-galactosamine-induced cytotoxicity after 44 hrs by MTT assay relative to control. In kind it is functional, cell-based. A digest of the protocol: (§1)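 Cells then exposed to D-GalN (2 mM) plus test sample for 44 h. MTT was added for 4 h. Formazan was dissolved in acidic 2-propanol and read at 562 nm (reference 660 nm). Inhibition (%) = (sample − control)/(normal − control) × 100. Values are means ± SEM.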
Background: Tetrazolium dyes change colour on reduction, which living cells bring about.

Assay [2] relates to Hepatocyte. In words: Hepatoprotective activity in ddY mouse hepatocytes assessed as inhibition of D-galactosamine-induced cytotoxicity at 100 uM after 44 hrs by MTT assay relative to control. In kind it is functional. A digest of the protocol:
as §1

For assay [3], the system named is Hepatocyte. In words: Hepatoprotective activity in ddY mouse hepatocytes assessed as inhibition of D-galactosamine-induced cytotoxicity at 30 uM after 44 hrs by MTT assay relative to control. In kind it is functional. A digest of the protocol:
as §1

In assay [4] the test system is Hepatocyte. In words: Hepatoprotective activity in ddY mouse hepatocytes assessed as inhibition of D-galactosamine-induced cytotoxicity at 10 uM after 44 hrs by MTT assay relative to control. In kind it is functional. The essentials: as §1
Assay [5] has as its system Hepatocyte. Description: Hepatoprotective activity in ddY mouse hepatocytes assessed as inhibition of D-galactosamine-induced cytotoxicity at 3 uM after 44 hrs by MTT assay relative to control. In kind it is functional. The essentials:
as §1

A word on the IC50: it is the concentration needed to halve the response being measured. A word on the inhibition: it is the change of the read-out against control, counted positive when it falls.

With `CC(C)(O)[C@@H]1CC=C(CO)CC1`, the IC50 in the assay with Hepatocyte [1] is 90 µM. In addition, the inhibition at 100 µM with Hepatocyte [2] turned out to be 53.3%. Further, the inhibition at 30 µM with Hepatocyte [3] amounted to 16.7%. Besides, the inhibition at 10 µM in the assay with Hepatocyte [4] was found to be 1.7%. In addition, the inhibition at 3 µM in the assay with Hepatocyte [5] was -1.5%.
As to `C/C1=C\CC(C)(C)[C@@H](O)[C@H]2C[C@@]2(C)[C@@H](O)CC1`, the IC50 in the assay with Hepatocyte [1] is 70 µM. Further, the inhibition at 100 µM in the assay on Hepatocyte [2] was determined as 54.8%. Moreover, in the assay on Hepatocyte [3], the inhibition at 30 µM was 37.3%. For the same compound, the inhibition at 10 µM in the assay on Hepatocyte [4] is 16.6%. In the assay with Hepatocyte [5], the inhibition at 3 µM was determined as 5.9%.
As for `CC1=C[C@H]2[C@H](C(C)C)CC[C@](C)(O)[C@H]2C[C@H]1O`, the inhibition at 100 µM with Hepatocyte [2] was determined as 15.2%. The inhibition at 30 µM in the assay with Hepatocyte [3] came to 9.3%. Moreover, the inhibition at 10 µM in the assay on Hepatocyte [4] was found to be 3.7%. Further, the inhibition at 3 µM in the assay on Hepatocyte [5] was -2.3%.
On to `CC1(C)C[C@@H]2O[C@@]2(C)CC[C@H]2O[C@]2(C)C[C@@H]2O[C@H]21`, for which, in the assay with Hepatocyte [1], the half-maximal inhibitory concentration (IC50) was 95 µM. Besides, in the assay on Hepatocyte [2], the inhibition at 100 µM came to 51.1%. Besides, the inhibition at 30 µM in the assay on Hepatocyte [3] was found to be 25.7%. Moreover, the inhibition at 10 µM with Hepatocyte [4] was determined as 9.7%. Also, in the assay on Hepatocyte [5], the inhibition at 3 µM stood at 6.9%.
With `CC1(C)CC2[C@H]1CC[C@@]1(C)O[C@]2(CO)CC[C@H]1O` (stereo partly specified), the inhibition at 100 µM in the assay with Hepatocyte [2] turned out to be 45.9%. The inhibition at 30 µM in the assay with Hepatocyte [3] was determined as 19.9%. Further, the inhibition at 10 µM with Hepatocyte [4] was found to be 10.4%. Further, the inhibition at 3 µM with Hepatocyte [5] amounted to 5.7%.
For the compound `C=C(C)[C@@H]1CC[C@@H](C)[C@@]2(O)CC(=O)C(C)=C2C1`, in the assay on Hepatocyte [1], the IC50 turned out to be 83 µM. In addition, in the assay with Hepatocyte [2], the inhibition at 100 µM turned out to be 58%. In the assay on Hepatocyte [3], the inhibition at 30 µM was 13.5%. The inhibition at 10 µM in the assay with Hepatocyte [4] was -1.1%. In the assay on Hepatocyte [5], the inhibition at 3 µM was -4.5%.
With `CC1(C)C[C@@H]2[C@@H]1CC[C@@]1(C)C[C@]2(O)CC[C@@H]1O`, in the assay on Hepatocyte [1], the IC50 stood at 100 µM. Moreover, in the assay on Hepatocyte [2], the inhibition at 100 µM turned out to be 51.7%. Besides, in the assay on Hepatocyte [3], the inhibition at 30 µM was 26.7%. The inhibition at 10 µM in the assay with Hepatocyte [4] stood at 16.8%. Moreover, the inhibition at 3 µM in the assay with Hepatocyte [5] came out at 6.3%.
Turning to `C=C1C/C=C/C(C)(C)C[C@@H](O)/C(C)=C\C[C@@H]1O`, in the assay with Hepatocyte [1], the IC50 was determined as 27 µM. Further, in the assay on Hepatocyte [2], the inhibition at 100 µM was found to be 80.8%. Also, the inhibition at 30 µM in the assay on Hepatocyte [3] was found to be 47.5%. Besides, the inhibition at 10 µM in the assay on Hepatocyte [4] was found to be 25.6%. Moreover, the inhibition at 3 µM with Hepatocyte [5] was 11.6%.
Regarding `CC1(C)CC2[C@H]1CC[C@@]1(C)OC[C@]2(O)CC[C@@H]1O` (stereo partly specified), the inhibition at 100 µM in the assay with Hepatocyte [2] came out at 36.4%. In addition, the inhibition at 30 µM with Hepatocyte [3] turned out to be 24.8%. For the same compound, in the assay with Hepatocyte [4], the inhibition at 10 µM was 14.3%. Moreover, the inhibition at 3 µM with Hepatocyte [5] was found to be 12.5%.
As to `CC1(C)C[C@H](O)[C@]23CC[C@@H](O)[C@@](C)(CC[C@@H]12)C3` [CLOVANEDIOL], the inhibition at 100 µM with Hepatocyte [2] worked out at 40.2%. The inhibition at 30 µM in the assay on Hepatocyte [3] was 32.3%. For the same compound, the inhibition at 10 µM in the assay with Hepatocyte [4] was found to be 13.6%. Also, in the assay on Hepatocyte [5], the inhibition at 3 µM is 3.6%.
On to `C=C(C)[C@@H]1CC[C@](C)(O)C2=C(C1)[C@](C)(O)CC2=O` [CYPERUSOL A1], for which the inhibition at 100 µM in the assay on Hepatocyte [2] came out at 16.5%. In the assay on Hepatocyte [3], the inhibition at 30 µM amounted to 9.5%. Besides, the inhibition at 10 µM in the assay with Hepatocyte [4] turned out to be 5.6%. Moreover, the inhibition at 3 µM in the assay on Hepatocyte [5] came out at 2.2%.
For `C=C(C)C(CC[C@H](C)O)CC1=C(C)CCC1=O` (stereo partly specified) [CYPERUSOL B1], in that order: 34.7%, 22.7%, 20.4% and 3%.
Take `C=C(C)C(CC[C@@H](C)O)CC1=C(C)CCC1=O` (stereo partly specified) [CYPERUSOL B2]: in the assay on Hepatocyte [2], the inhibition at 100 µM is 19.9%. Moreover, the inhibition at 30 µM in the assay with Hepatocyte [3] was -1.4%. Moreover, the inhibition at 10 µM with Hepatocyte [4] was found to be 6.5%. For the same compound, the inhibition at 3 µM in the assay with Hepatocyte [5] turned out to be 4.4%.
Consider `C=C(C)[C@@H]1CC[C@@]2(C)[C@H](O)CC[C@@](C)(O)[C@@H]2C1` [CYPERUSOL C], for which the inhibition at 100 µM with Hepatocyte [2] amounted to 29.9%. Besides, in the assay with Hepatocyte [3], the inhibition at 30 µM was found to be 28.4%. Further, in the assay with Hepatocyte [4], the inhibition at 10 µM was 8.1%. The inhibition at 3 µM in the assay with Hepatocyte [5] stood at 6.3%.
`C=C(C)[C@@H]1CC[C@@H](C)[C@]2(O)CC[C@](C)(O)C(=O)[C@@H]12` [CYPERUSOL D]: the inhibition at 100 µM in the assay on Hepatocyte [2] was 46.1%. The inhibition at 30 µM in the assay with Hepatocyte [3] was found to be 31.9%. The inhibition at 10 µM with Hepatocyte [4] is 2.6%. In addition, the inhibition at 3 µM in the assay with Hepatocyte [5] was -3.6%.
For `C=C(C)[C@@H]1CC[C@](C)(O)[C@H]2CC[C@](C)(O)[C@H]2C1` [GUAIDIOL], in that order: 35.4%, 20.3%, 10.4% and 2.6%.
`C=C(C)[C@@H]1CC[C@]2(C)C(=C(C)C(=O)C[C@H]2O)C1` [LIGUCYPERONOL]: in the assay with Hepatocyte [2], the inhibition at 100 µM came out at 46.7%. Also, the inhibition at 30 µM with Hepatocyte [3] amounted to 12.6%. Also, the inhibition at 10 µM in the assay with Hepatocyte [4] amounted to 13.9%. Further, the inhibition at 3 µM in the assay with Hepatocyte [5] was 5.5%.
Regarding `C=C(C)C(CCC(C)=O)CC1=C(C)CCC1=O` (stereo unspecified) [MANDASSIDIONE], in the assay with Hepatocyte [2], the inhibition at 100 µM was 21.6%. In the assay with Hepatocyte [3], the inhibition at 30 µM came out at 14.7%. Also, the inhibition at 10 µM in the assay with Hepatocyte [4] is 7.7%. Further, in the assay with Hepatocyte [5], the inhibition at 3 µM was -0.1%.
Take `COc1cc(C2Oc3cc([C@H]4Oc5cc(O)cc(O)c5C(=O)[C@@H]4O)ccc3OC2CO)ccc1O` (stereo partly specified) [SILIBININ]: in the assay with Hepatocyte [1], the half-maximal inhibitory concentration (IC50) was 41 µM. Also, the inhibition at 100 µM in the assay on Hepatocyte [2] came to 77%. The inhibition at 30 µM with Hepatocyte [3] turned out to be 45.2%. The inhibition at 10 µM in the assay on Hepatocyte [4] turned out to be 7.7%. For the same compound, the inhibition at 3 µM with Hepatocyte [5] was determined as 4.8%.
Take `CC1=CCC(C(C)(C)O)CC1O` (stereo unspecified) [SOBREROL]: the inhibition at 100 µM with Hepatocyte [2] was found to be 23.7%. Also, in the assay with Hepatocyte [3], the inhibition at 30 µM stood at 15.9%. The inhibition at 10 µM in the assay on Hepatocyte [4] stood at 8.9%. Also, the inhibition at 3 µM in the assay on Hepatocyte [5] was 5.5%.
Take `CC1(C)C[C@H]2[C@H]1[C@H]1C[C@@]1(C)[C@H](O)CC[C@]2(C)O` [TRICYCLOHUMULADIOL]: the inhibition at 100 µM with Hepatocyte [2] was found to be 37.7%. Moreover, in the assay on Hepatocyte [3], the inhibition at 30 µM is 22.1%. Moreover, the inhibition at 10 µM in the assay with Hepatocyte [4] is 16.1%. For the same compound, the inhibition at 3 µM with Hepatocyte [5] is 10.9%.

(Values after ChEMBL document CHEMBL1151166, “Structures of new sesquiterpenes and hepatoprotective constituents from the Egyptian herbal medicine Cyperus longus” (J Nat Prod, 2004).)
